Laboratory results taken from ChEMBL document CHEMBL4765441, “Design, synthesis and anti-cancer activity of pyrrole-imidazole polyamides through target-downregulation of c-kit gene expression” (Eur J Med Chem, 2020).
Calls of active or inactive are those of the source. The rule behind the calls is not given here.

Columns and labels:
[1] = test system: SGC-7901; assay: Inhibition of cell migration in human SGC7901 cells at 1.5 uM incubated for 48 hrs by inverted fluorescence microscope based scratch wound healing assay; assay type: functional
Method in brief: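 20 × 10^4 cells per well grown to 80% confluence. Wound scratched with a pipette tip, washed twice with PBS and photographed under an inverted fluorescence microscope. Cells then held in serum-free medium with compound for 48 h. Migration measured as distance moved from the wound edge; mean ± SD, n = 3.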

[2] = test system: SGC-7901; assay: Down regulation of c-kit mRNA expression in human SGC-7901 cells at 7.5 uM incubated for 36 hrs by Western blot analysis; assay type: functional, cell-based; details: in the assay text read “RT-PCR analysis” for “Western blot analysis”
Method in brief: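 Cells treated for 36 h. Total RNA quantified by Nanodrop and checked on 1.5% agarose with ethidium bromide. 400 ng RNA per one-step RT-PCR with c-kit-specific primers; reverse transcription 30 min at 50 °C, then 2 min at 94 °C. Normalized to β-actin; semi-quantitative.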

[3] = test system: A549; assay: Down regulation of c-kit gene expression in human A549 cells incubated for 36 hrs by Western blot analysis; assay type: functional, cell-based
Method in brief: (§1)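 Cells exposed to compound for 36 h, then lysed in RIPA and protein measured by BCA. 30 units of total protein separated by 10% SDS-PAGE, transferred to PVDF and blocked with 5% BSA. Primary antibodies, with β-tubulin as reference, at 4 °C; secondary 2 h; ECL detection. Bands quantified by densitometry, mean ± SD, n = 3.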

[4] = test system: SGC-7901; assay: Down regulation of c-kit gene expression in human SGC-7901 cells incubated for 36 hrs by Western blot analysis; assay type: functional, cell-based; method in brief: as §1
[5] = test system: SGC-7901; assay: Induction of apoptosis in human SGC7901 cells assessed as necrotic cells at 7.5 uM incubated for 36 hrs by Annexin V-FITC/propidium iodide staining-based flow cytometric analysis (reference value: 0.34 %); assay type: functional
[6] = test system: SGC-7901; assay: Induction of apoptosis in human SGC7901 cells assessed as late apoptotic cells at 15 uM incubated for 36 hrs by Annexin V-FITC/propidium iodide staining-based flow cytometric analysis (reference value: 3.69 %); assay type: functional
[7] = test system: SGC-7901; assay: Induction of apoptosis in human SGC7901 cells assessed as late apoptotic cells at 7.5 uM incubated for 36 hrs by Annexin V-FITC/propidium iodide staining-based flow cytometric analysis (reference value: 3.69 %); assay type: functional
[8] = test system: A549; assay: Induction of apoptosis in human A549 cells assessed as necrotic cells at 7.5 uM incubated for 36 hrs by Annexin V-FITC/propidium iodide staining-based flow cytometric analysis (reference value: 0.31 %); assay type: functional
[9] = test system: A549; assay: Induction of morphological changes in human A549 cells assessed as membrane bulge at 15 uM incubated for 36 hrs by microscopic analysis; assay type: functional, cell-based
Method in brief: (§2)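 Cells seeded at 2 × 10^5 per well and grown 24 h. Medium then replaced with compound-containing medium. After 36 h co-culture, morphology inspected by light microscopy.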

[10] = test system: SGC-7901; assay: Induction of apoptosis in human SGC7901 cells assessed as viable cells at 7.5 uM incubated for 36 hrs by Annexin V-FITC/propidium iodide staining-based flow cytometric analysis (reference value: 93.2 %); assay type: functional; details: read-out: Activity
[11] = test system: A549; assay: Induction of apoptosis in human A549 cells assessed as necrotic cells at 15 uM incubated for 36 hrs by Annexin V-FITC/propidium iodide staining-based flow cytometric analysis (reference value: 0.31 %); assay type: functional
[12] = test system: SGC-7901; assay: Induction of morphological changes in human SGC7901 cells assessed as appearance of round shaped cells at 7.5 uM incubated for 36 hrs by microscopic analysis; assay type: functional, cell-based; method in brief: as §2
[13] = test system: A549; assay: Induction of apoptosis in human A549 cells assessed as viable cells at 15 uM incubated for 36 hrs by Annexin V-FITC/propidium iodide staining-based flow cytometric analysis (reference value: 97.9 %); assay type: functional; details: read-out: Activity
[14] = test system: SGC-7901; assay: Antiproliferative activity against human SGC7901 cells assessed as reduction in cell viability incubated for 48 hrs by xCELLigence RTCA; assay type: functional, cell-based; details: SGC-7901, 48 h
[15] = test system: GISTT1; assay: Down regulation of c-kit gene expression at transcriptional level in human GIST-T1 cells; assay type: functional, cell-based
[16] = test system: SGC-7901; assay: Induction of apoptosis in human SGC7901 cells assessed as early apoptotic cells at 15 uM incubated for 36 hrs by Annexin V-FITC/propidium iodide staining-based flow cytometric analysis (reference value: 2.74 %); assay type: functional
[17] = test system: SGC-7901; assay: Induction of apoptosis in human SGC7901 cells assessed as necrotic cells at 15 uM incubated for 36 hrs by Annexin V-FITC/propidium iodide staining-based flow cytometric analysis (reference value: 0.34 %); assay type: functional
[18] = test system: A549; assay: Antiproliferative activity against human A549 cells assessed as reduction in cell viability incubated for 48 hrs by xCELLigence RTCA; assay type: functional, cell-based; details: A549, 48 h
[19] = test system: GISTT1; assay: Down regulation of c-kit gene expression at translational level in human GIST-T1 cells at 5 uM; assay type: functional, cell-based
[20] = test system: A549; assay: Induction of apoptosis in human A549 cells assessed as viable cells at 7.5 uM incubated for 36 hrs by Annexin V-FITC/propidium iodide staining-based flow cytometric analysis (reference value: 97.9 %); assay type: functional; details: read-out: Activity
[21] = test system: A549; assay: Induction of apoptosis in human A549 cells assessed as late apoptotic cells at 15 uM incubated for 36 hrs by Annexin V-FITC/propidium iodide staining-based flow cytometric analysis (reference value: 0.41 %); assay type: functional
[22] = test system: dsDNA; assay: Binding affinity to 5'-AGGGGAGGCGAGGAGGGGCGTGGCCGG-3'/3'-TCCCCTCCGCTCCTCCCCGCACCGGCC-5' dsDNA (unknown origin) by circular dichroism spectroscopic analysis; assay type: nucleic-acid assay; details: Homo sapiens
Method in brief: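 Target duplex annealed at 95 °C, held 24 h in pH 7.0 buffer (10 mM sodium cacodylate, 100 mM NaCl, 0.5% DMSO), then degassed. Compound titrated in at compound:DNA ratios 0.0–3.0, room temperature, 15 min equilibration per addition. CD read 225–400 nm in a 5 mm quartz cell at 100 nm/min, 5.0 nm bandwidth. Average of three parallel runs.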

[23] = test system: dsDNA; assay: Binding affinity to 5'-AGGGGAGGCGAGGAGGGGCGTGGCCGG-3'/3'-TCCCCTCCGCTCCTCCCCGCACCGGCC-5' dsDNA (unknown origin) at 1:2 DNA:compound ratio by SYBR GOLD staining based EMSA; assay type: nucleic-acid assay; details: Homo sapiens
Method in brief: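 Target 27-bp c-kit promoter duplex, annealed at 95 °C, then incubated overnight with or without compound in pH 7.4 buffer (10 mM Tris-HCl, 10 mM KCl, 0.1 mM EDTA). Mixtures run on 16% native polyacrylamide gel at 150 V for 3 h. Gels stained with SYBR Gold for 30 min and imaged on a gel documentation system.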

[24] = test system: Bel-7402; assay: Antiproliferative activity against human Bel-7402 cells assessed as reduction in cell viability incubated for 48 hrs by xCELLigence RTCA; assay type: functional, cell-based; details: Bel-7402, 48 h
[25] = test system: SGC-7901; assay: Induction of morphological changes in human SGC7901 cells assessed as cell detachment at 7.5 uM incubated for 36 hrs by microscopic analysis; assay type: functional, cell-based; method in brief: as §2
[26] = test system: GISTT1; assay: Antiproliferative activity against human GIST-T1 cells; assay type: functional, cell-based
[27] = test system: SGC-7901; assay: Induction of apoptosis in human SGC7901 cells assessed as early apoptotic cells at 7.5 uM incubated for 36 hrs by Annexin V-FITC/propidium iodide staining-based flow cytometric analysis (reference value: 2.74 %); assay type: functional

CC(=O)Nc1cn(C)c(C(=O)Nc2cn(C)c(C(=O)Nc3cc(C(=O)Nc4cn(C)c(C(=O)NCCC(=O)Nc5cn(C)c(C(=O)Nc6cn(C)c(C(=O)NCC[C@@H](N)C(=O)Nc7cc(C(=O)Nc8cc(C(=O)NC[C@@H](O)CC(=O)Nc9cc(C(=O)Nc%10cn(C)c(C(=O)Nc%11cc(C(=O)Nc%12cc(C(=O)NCCC(=O)NCCCN(C)C)n(C)c%12)n(C)c%11)n%10)n(C)c9)n(C)c8)n(C)c7)n6)n5)n4)n(C)c3)n2)n1.Cl.Cl
inhibition at 1.5 µM [1]: 85.7% | Activity [2]: Active | Activity [3]: Dose-dependent effect | Activity [4]: Dose-dependent effect | Activity [5]: 0.92% | Activity [6]: 12.8% | Activity [7]: 10.2% | Activity [8]: 2.76% | Activity [9]: Active | viability at 7.5 µM [10]: 56.4% | Activity [11]: 0.12% | Activity [12]: Active | viability at 15 µM [13]: 51.4% | IC50 [14]: 2.96 µM | Activity [15]: Active | Activity [16]: 41.7% | Activity [17]: 1.83% | IC50 [18]: 5.97 µM | Activity [19]: Active | viability at 7.5 µM [20]: 60.5% | Activity [21]: 19.6% | Activity [22]: Active | Activity [23]: Active | IC50 [24]: 11.2 µM | Activity [25]: Active | Activity [26]: Active | Activity [27]: 32.4%
